Experimental data pooled from the literature.
Target: Maternal embryonic leucine zipper kinase (MELK, Homo sapiens, UniProt Q14680)

The remaining binding of CN([C@@H]1CCc2c(CC(=O)O)c3cc(S(C)(=O)=O)ccc3n2C1)S(=O)(=O)c1ccc(F)cc1 is reported as 84% (cell-free assay; competition with immobilised ligand; 1 µM).
For CCN1CCN(Cc2ccc(C(=O)Nc3ccc(C)c(Oc4ccc5c(c4)CC(=O)N5)c3)cc2C(F)(F)F)CC1, the remaining binding was 100% (binding; competition with immobilised ligand; 1 µM).
CCCCN(CCCC)C(=O)CN1C[C@H](c2cc(OC)c3c(c2)OCO3)[C@@H](C(=O)O)[C@@H]1CC(C)(C)CCC gave a remaining binding of 100% (cell-free assay; competition with immobilised ligand; 1 µM).
CN(c1nccc(-c2cnn3ncccc23)n1)C1CC1 gave a remaining binding of 73% (binding; 1 µM).
C[C@@H](c1ccc(-n2cnc3c(N)ncnc32)cc1)N1CCc2nn(C)c(Cc3ccccc3)c2C1=O has a remaining binding of 93% (binding; competition with immobilised ligand; 0.1 µM).
With CN(C)c1nccc(-c2cnc3ncccn23)n1 the remaining binding was 100% (binding; 1 µM).
O=C(c1ccc(Nc2ncc(Cl)c(-c3ccc(Cl)s3)n2)cc1)N1CCC(N2CCCC2)CC1 has a remaining binding of 54% (binding; competition with immobilised ligand; 1 µM).
The remaining binding of COc1ccc2c(c1)O[C@H](c1ccc(OC)c(OC)c1)C[C@@H]2NC(=O)C1(c2ccc3c(c2)OC(F)(F)O3)CC1 is reported as 78% (cell-free assay; competition with immobilised ligand; 1 µM).
For CNC(=O)[C@@H]1CC[C@@H](n2c(-c3ccc4cnccc4c3)nc3ccc(C(=O)NCc4cccc(C(N)=O)c4)cc32)C1, the remaining binding was 78% (binding; competition with immobilised ligand; 1 µM).
For C[C@H]1CCN(c2nccc(-c3cnn4ncccc34)n2)C1, the remaining binding was 33% (binding; 1 µM).
The remaining binding of O=C(Nc1c[nH]nc1C(=O)NC1CCNCC1)c1cc(F)cc(F)c1 is reported as 82% (binding; competition with immobilised ligand; 1 µM).
CN(c1ccnc(CNc2nc(Nc3ccc4c(c3)CC(=O)N4)ncc2C(F)(F)F)n1)S(C)(=O)=O gave a remaining binding of 40% (cell-free assay; competition with immobilised ligand; 1 µM).
The remaining binding of c1cncc(-c2cccc(Nc3nccc(NC4CCCCC4)n3)c2)c1 is reported as 84% (binding; competition with immobilised ligand; 10 µM).
With Nc1ncc2c(n1)-c1c([nH]c3ccc(C#CC4CC4)cc13)CCCC2 the remaining binding was 100% (binding; competition with immobilised ligand; 1 µM).
The remaining binding of CN(C)c1ncc(F)c(-c2cnn3ncccc23)n1 is reported as 79% (binding; 1 µM).
O=C(NCCCN1CCOCC1)c1ccc(Nc2ncc(Cl)c(-c3ccc(Cl)s3)n2)cc1 has a remaining binding of 69% (binding; competition with immobilised ligand; 1 µM).
Cc1c(NC(=O)c2cc(C(N)=O)nc3cc(F)ccc23)c(C(F)(F)F)nn1Cc1ccc(C#N)cc1 has a remaining binding of 90% (cell-free assay; competition with immobilised ligand; 1 µM).
For CC1CCCN1c1nccc(-c2cnn3ncccc23)n1 (stereo not shown), the remaining binding was 97% (binding; 1 µM).
The remaining binding of CC1=C(C#N)[C@@H](c2ccc3[nH]nc(C)c3c2)C(C#N)=C(c2ccc(Cl)cc2)N1 is reported as 100% (cell-free assay; competition with immobilised ligand; 1 µM).
For Cc1cnn2ncc(-c3ccnc(N(C)C)n3)c2c1, the remaining binding was 100% (binding; 1 µM).
For O=C(NCCCC1CCCCC1)c1ccc(CNC(=O)c2cnn(-c3ccccc3)c2C(F)(F)F)cc1, the remaining binding was 80% (cell-free assay; competition with immobilised ligand; 0.1 µM).
The remaining binding of Cc1cnc(Nc2ccc(C(=O)N3CCC(N4CCCC4)CC3)cc2)nc1-c1cc2ccccc2s1 is reported as 81% (binding; competition with immobilised ligand; 1 µM).
